The source made the active and inactive calls. No cut-off for these calls is given here.
Columns and labels:
H9 [1] = assay: Cytotoxicity against human H9 cells assessed as cell viability incubated for 7 days by MTT colorimetric assay; type: functional; conditions: H9, 168 h, time 7 day
In short: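 H9 cells (2 × 10⁵/well) were incubated with varying compound concentrations in RPMI-1640 with 10% FBS at 37 °C in 5% CO₂ for seven days. Viability was read by MTT colorimetric assay, and CC50 was calculated.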

[2] = Therapeutic index, ratio of CC50 for cytotoxicity against human H9 cells to EC50 for antiviral activity against HIV13B; type: toxicity, cell-based; conditions: read-out: TI
In short: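 TI = CC50/EC50. For EC50, H9 cells were infected with HIV-1 IIIB at MOI 0.03 for 2 h, washed three times, plated at 4 × 10⁴ cells/well with serial compound dilutions, and kept 7 days at 37 °C, 5% CO₂; supernatant p24 was read by in-house ELISA. For CC50, uninfected H9 cells at 2 × 10⁵/well in RPMI-1640 with 10% FBS were kept 7 days, then read by MTT.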

[3] = test system: Human immunodeficiency virus 1; assay: Antiviral activity against HIV13B infected in human H9 cells assessed as p24 level incubated for 7 days by ELISA; type: functional, organism-based; conditions: Human immunodeficiency virus 1, 3B, H9, 168 h
In short: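 H9 cells were infected with HIV-1 IIIB at MOI 0.03 for 2 h, washed three times and resuspended in RPMI-1640. Infected cells (4 × 10⁴/well) were cultured with serially diluted compound at 37 °C in 5% CO₂ for 7 days. Supernatant p24 was measured by in-house ELISA, and EC50 was calculated.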

[4] = test system: Human immunodeficiency virus 1; assay: Antiviral activity against NRTI resistant HIV1-4755-5 infected in human TZM-bl cells assessed as inhibition of replication for 48 hrs by microplate reader method; type: functional, organism-based; conditions: Human immunodeficiency virus 1, 4755-5, TZM-bl
[5] = test system: Human immunodeficiency virus 1; assay: Antiviral activity against PI resistant HIV-1 L70R/M461/L63P/V82T/184V infected in human TZM-bl cells assessed as inhibition of replication for 48 hrs by microplate reader method; type: functional, organism-based; conditions: Human immunodeficiency virus 1, L70R/M461/L63P/V82T/184V
[6] = target: Virion infectivity factor (Human immunodeficiency virus type 1 group M subtype B (isolate NY5)(HIV-1)) (UniProt P12504); assay: Reversal of HIV1 Vif mediated A3G degradation in HIV1 infected human H9 cells for 48 hrs by western blotting analysis; type: cell-based; conditions: Human immunodeficiency virus 1
Sequence of Virion infectivity factor (Human immunodeficiency virus type 1 group M subtype B (isolate NY5)(HIV-1)) (P12504 whole entry): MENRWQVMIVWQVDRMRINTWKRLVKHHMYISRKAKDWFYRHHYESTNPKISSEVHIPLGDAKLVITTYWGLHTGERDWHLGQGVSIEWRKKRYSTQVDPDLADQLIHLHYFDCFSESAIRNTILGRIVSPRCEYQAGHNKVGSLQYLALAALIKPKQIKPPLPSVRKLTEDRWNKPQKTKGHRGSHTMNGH
In short: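 Cells expressing A3G-HA and Vif were treated with compound at 50, 10 and 2 (three concentrations) at 37 °C for 48 h. They were then washed in ice-cold PBS and lysed in RIPA. A3G-HA and Vif were detected by SDS-PAGE, PVDF transfer, primary antibodies overnight at 4 °C, and HRP secondary for 2 h at room temperature, with chemiluminescence on X-ray film.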

H9 [7] = assay: Reduction in HIV1 Vif expression in HIV1 infected human H9 cells assessed as for 48 hrs by western blotting analysis; type: functional, cell-based; conditions: Human immunodeficiency virus 1, dose 2-50 µM
In short: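 Cells were exposed to the compound at […] at 37 °C for 48 h, then washed with ice-cold PBS and lysed in RIPA buffer. A3G-HA and Vif were resolved by SDS-PAGE and transferred to PVDF. Blots were probed overnight at 4 °C with primary antibodies, then 2 h at room temperature with HRP secondary antibodies. Bands were visualized by chemiluminescence on X-ray film.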

[8] = test system: Human immunodeficiency virus; assay: Antiviral activity against FI resistant HIV PNL4-3-3gp41(364)V38A N42T infected in human TZM-bl cells assessed as inhibition of replication for 48 hrs by microplate reader method; type: functional, organism-based
[9] = test system: Human immunodeficiency virus 1; assay: Antiviral activity against IN resistant HIV1 pYU2G14OS/Q148H infected in human TZM-bl cells assessed as inhibition of replication for 48 hrs by microplate reader method; type: functional, organism-based; conditions: Human immunodeficiency virus 1, pYU2G14OS/Q148H
[10] = test system: Human immunodeficiency virus 1; assay: Antiviral activity against NNRTI resistant HIV1 A17 infected in human TZM-bl cells assessed as inhibition of replication for 48 hrs by microplate reader method; type: functional, organism-based; conditions: Human immunodeficiency virus 1, A17, TZM-bl

Cc1cc(C)cc(NC(=O)c2c(N)cccc2S(=O)(=O)c2ccc([N+](=O)[O-])cc2)c1
CC50 (H9 [1]): > 100 µM | selectivity ratio [2]: > 3.79 | EC50 [3]: 26.4 µM

COc1ccc(OCCO)cc1NC(=O)c1c(N)cccc1Sc1ccc([N+](=O)[O-])cc1
EC50 [3]: > 100 µM

COc1ccc(OCCCO)cc1NC(=O)c1c(N)cccc1Sc1ccc([N+](=O)[O-])cc1
EC50 [3]: > 100 µM

COc1ccc(C(=O)O)cc1NC(=O)c1c(N)cccc1S(=O)(=O)c1ccc([N+](=O)[O-])cc1
EC50 [3]: > 100 µM

COc1ccc(Cl)cc1NC(=O)c1c(N)ncnc1Sc1ccc([N+](=O)[O-])cc1
CC50 (H9 [1]): 2.22 µM | selectivity ratio [2]: 0.11 | EC50 [3]: 20 µM

COc1ccc(OCCN2CCOCC2)cc1NC(=O)c1c(N)cccc1Sc1ccc([N+](=O)[O-])cc1
EC50 [3]: > 100 µM

COc1ccc(NC(=O)c2c(N)cccc2S(=O)(=O)c2ccc([N+](=O)[O-])cc2)cc1OC
CC50 (H9 [1]): > 100 µM | selectivity ratio [2]: > 6.45 | EC50 [3]: 15.5 µM

Cc1cc(Br)ccc1NC(=O)c1c(N)cccc1S(=O)(=O)c1ccc([N+](=O)[O-])cc1
EC50 [3]: > 100 µM

COc1ccc(NC(=O)c2c(N)cccc2S(=O)(=O)c2ccc([N+](=O)[O-])cc2)cc1O
EC50 [3]: > 100 µM

COc1ccc(F)cc1NC(=O)c1c(N)cccc1S(=O)(=O)c1ccc([N+](=O)[O-])cc1
CC50 (H9 [1]): 89.6 µM | selectivity ratio [2]: 46.4 | EC50 [3]: 1.93 µM

COc1cccc(NC(=O)c2c(N)cccc2S(=O)(=O)c2ccc([N+](=O)[O-])cc2)c1
EC50 [3]: > 100 µM

COc1ccc(OC)c(NC(=O)c2c(N)cccc2S(=O)(=O)c2ccc([N+](=O)[O-])cc2)c1
CC50 (H9 [1]): > 200 µM | selectivity ratio [2]: > 50.4 | EC50 [3]: 3.97 µM

COc1ccc(F)cc1NC(=O)c1c(N)ncnc1Sc1ccc([N+](=O)[O-])cc1
CC50 (H9 [1]): 26.6 µM | selectivity ratio [2]: 0.65 | EC50 [3]: 41.1 µM

COc1ccc(OC)c(NC(=O)c2c(N)cccc2Sc2ccc([N+](=O)[O-])cc2)c1
CC50 (H9 [1]): > 200 µM | selectivity ratio [2]: > 49.4 | EC50 [3]: 4.05 µM

Nc1cccc(S(=O)(=O)c2ccc([N+](=O)[O-])cc2)c1C(=O)Nc1cccc(O)c1
EC50 [3]: > 100 µM

COc1ccc(C(=O)O)cc1NC(=O)c1c(N)cccc1Sc1ccc([N+](=O)[O-])cc1
CC50 (H9 [1]): > 100 µM | selectivity ratio [2]: > 238 | EC50 [3]: 0.42 µM

COc1ccccc1NC(=O)c1c(N)cccc1S(=O)(=O)c1ccc([N+](=O)[O-])cc1
CC50 (H9 [1]): > 468 µM | selectivity ratio [2]: > 1380 | EC50 [3]: 0.34 µM

COc1cc(NC(=O)c2c(N)cccc2S(=O)(=O)c2ccc([N+](=O)[O-])cc2)cc(OC)c1
EC50 [3]: > 100 µM

Nc1cccc(S(=O)(=O)c2ccc([N+](=O)[O-])cc2)c1C(=O)Nc1ccc(Cl)cc1F
CC50 (H9 [1]): > 100 µM | selectivity ratio [2]: > 9.71 | EC50 [3]: 10.3 µM

COc1ccc(F)cc1NC(=O)c1c(N)cccc1Sc1ccc([N+](=O)[O-])cc1
CC50 (H9 [1]): > 100 µM | selectivity ratio [2]: > 47.2 | EC50 [3]: 2.12 µM

COc1ccc(O)cc1NC(=O)c1c(N)cccc1Sc1ccc([N+](=O)[O-])cc1
CC50 (H9 [1]): > 100 µM | selectivity ratio [2]: > 213 | EC50 [3]: 0.47 µM

COc1cc(O)ccc1NC(=O)c1c(N)cccc1S(=O)(=O)c1ccc([N+](=O)[O-])cc1
CC50 (H9 [1]): 54.7 µM | selectivity ratio [2]: 9.48 | EC50 [3]: 5.77 µM

COc1ccc(NC(=O)c2c(N)cccc2S(=O)(=O)c2ccc([N+](=O)[O-])cc2)cc1
EC50 [3]: > 100 µM

COc1ccccc1NC(=O)c1c(N)ncnc1Sc1ccc([N+](=O)[O-])cc1
CC50 (H9 [1]): 32.9 µM | selectivity ratio [2]: 3.38 | EC50 [3]: 9.73 µM

COc1ccc(NC(=O)c2c(N)cccc2S(=O)(=O)c2ccc([N+](=O)[O-])cc2)c(OC)c1
CC50 (H9 [1]): > 100 µM | selectivity ratio [2]: > 27.9 | EC50 [3]: 3.58 µM

COc1ccc(O)cc1NC(=O)c1c(N)cccc1S(=O)(=O)c1ccc([N+](=O)[O-])cc1
EC50 [4]: 8.4 µM | EC50 [5]: 4.39 µM | CC50 (H9 [1]): 259 µM | selectivity ratio [2]: 3700 | EC50 [3]: 0.07 µM | Activity [6]: Dose-Dependent Effect | Activity (H9 [7]): Active | EC50 [8]: 3.02 µM | EC50 [9]: 3.74 µM | EC50 [10]: 46.4 µM

COc1ccc(O)cc1NC(=O)c1c(N)ncnc1Sc1ccc([N+](=O)[O-])cc1
CC50 (H9 [1]): 35.8 µM | selectivity ratio [2]: 0.88 | EC50 [3]: 40.6 µM

Nc1cccc(S(=O)(=O)c2ccc([N+](=O)[O-])cc2)c1C(=O)Nc1ccc(O)cc1
CC50 (H9 [1]): 32.5 µM | EC50 [3]: 4.59 µM

Nc1ccn([C@@H]2CS[C@H](CO)O2)c(=O)n1 [LAMIVUDINE]
CC50 (H9 [1]): > 200 µM | selectivity ratio [2]: > 976 | EC50 [3]: 0.21 µM
